# Screening data deposited in PubChem BioAssay by The Scripps Research Institute Molecular Screening Center.
# In the library only some 2.9% were active in any assay of this set; here they are far more common.
# 5HT1E antag = 5-HT1E (human) receptor antagonism; P28566; CHO 5-HT1E Ga15 NFAT-bla reporter, FRET, antagonist; inhibition, % at 6 µM; hit rate 0.99% among 65,000; AID 571;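 active = inhibition above a set limit, the mean inhibition across every tested compound plus 3 SD, cut at about 29% in these data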;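 note: signal is the 460 over 535 nm emission ratio of beta-lactamase substrate; 0% = agonist plus DMSO wells and 100% = wells without agonist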
# 5HT1a antag = 5-HT1a (human) receptor antagonism. P08908. CHO 5-HT1a Ga15 NFAT-bla reporter, antagonist mode. inhibition, % at 10 µM. hit rate 0.68% among 62,000. AID 612;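 active = inhibition above the mean of all tested compounds plus 3 SD, cut at about 43% in these data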;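 note: receptor stimulated by 5-CT agonist at 100 nM near EC80; beta-lactamase reporter measured by ratiometric fluorescence of a cleavable substrate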
# S1P3 agonist = activates the human S1P3 receptor; Q99500; S1P3 NFAT-BLA reporter cells, agonism, FRET ratio; relative to 1 µM S1P, basal subtracted; activation, % at 4.5 µM; hit rate 0.1% among 60,000;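 active = activation above the screen-wide mean plus 3 SD, cut at about 4.5% in these data, passing the limit was not always enough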
# Target sequence (Q99500 whole entry, looked up): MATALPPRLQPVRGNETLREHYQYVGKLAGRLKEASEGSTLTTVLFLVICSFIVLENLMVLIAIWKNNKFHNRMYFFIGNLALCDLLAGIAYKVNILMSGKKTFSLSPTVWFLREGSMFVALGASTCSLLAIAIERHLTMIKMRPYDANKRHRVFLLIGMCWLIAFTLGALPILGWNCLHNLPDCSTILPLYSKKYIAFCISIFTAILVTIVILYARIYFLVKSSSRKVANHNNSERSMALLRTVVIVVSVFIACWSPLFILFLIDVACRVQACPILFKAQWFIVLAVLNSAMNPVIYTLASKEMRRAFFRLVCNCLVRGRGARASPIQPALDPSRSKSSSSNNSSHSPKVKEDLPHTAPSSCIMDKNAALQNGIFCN
#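 Assay system: stable CHO line with human S1P3, Gα16, NFAT-BLA reporter; Detection: FRET β-lactamase substrate fluorescence, excitation 405 nm, 460/535 nm emission ratio, background-subtracted; Read-out: percent activation versus median 1 µM S1P response, basal-subtracted, per plate; Incubation: cells plated overnight, compound 4 h 37 °C, substrate 2 h RT.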
# 5HT1a ag = activates the human 5-HT1a serotonin receptor. hit rate 0.56% among 65,000. CHO 5-HT1a Ga15 NFAT-bla reporter, FRET ratio; 0% basal, 100% maximal reference agonist. activation, % at 10 µM. P08908;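 active = activation above the screen-wide mean activation plus 3 SD, cut at about 19% in these data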;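 note: 0% = DMSO wells and 100% = 5-CT at EC100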
# HTR1E agonist = activates the human 5-HT1E serotonin receptor; activation, % at 6 µM; CHO 5-HT1E Ga15 NFAT-bla reporter, FRET; 0% DMSO wells, 100% control agonist wells; hit rate 0.69% among 65,000;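 active = activation above a set limit, the screen-wide mean activation plus 3 SD, cut at about 8.5% in these data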;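 note: 100% = positive control agonist at 1 µM giving full maximal response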
# S1P1 ag-PAM = S1P1 (human) agonism or agonism potentiation | AID 449 | hit rate 0.57% among 56,000 | P21453 | S1P1 CRE-bla cells, forskolin, beta-lactamase FRET, potentiator mode; S1P1 agonist co-added at EC20, 2 nM; 100% = saturating reference agonist, 0% = basal | activation, % at 9.5 µM;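 active = activation above a cutoff set at the mean activation of all tested compounds plus 3 SD, cut at about 54% in these data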;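 note: forskolin at 4 µM as EC80 and the EC20 agonist is SEW2871; 100% = SEW2871 at its EC100 plus forskolin at EC80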
# The depositor's hits bear a star; nt = not tested or not shown.
SMILES,5HT1E antag,5HT1a antag,S1P3 agonist,5HT1a ag,HTR1E agonist,S1P1 ag-PAM
CCOC(=O)C1CCCN(CC(=O)NC2CC2)C1 (stereo not given),2,-1,1,22*,0,-13
CC(CCc1ccccc1)NCc1ccncc1 (stereo not given),-2,4,-1,-3,0,-10
C=CCOC(=O)C1=C(C)NC(=O)NC1c1ccc(OC(=O)c2ccco2)c(OC)c1 (stereo not given),-5,-2,-1,0,1,-8
Cc1cc(NCCN2CCOCC2)n2nc(C)c(-c3ccccc3)c2n1,24,10,-2,-1,0,8
COC(=O)c1ccccc1NC(=O)CSc1nc(-c2ccco2)cc(C(F)(F)F)n1,50*,28,-2,-2,-1,8
Cc1cccc(N2C(N)=C(C#N)C(C#N)(C#N)C2c2ccccc2)c1 (stereo not given),42*,6,1,-1,1,-25
CN(C)c1nc(-c2ccccc2)c2cnn(Cc3ccccc3)c2n1,-10,2,-1,8,3,-24
COc1ccc(NC(=O)CCCNS(=O)(=O)c2cccs2)cc1,6,15,nt,0,-2,nt
CCN1CCN(c2nc3c(c(=O)[nH]c(=O)n3C)n2CCCSc2ncccn2)CC1,0,-6,0,62*,0,2
COc1cc([C@@H]2c3cc4c(cc3[C@H](O)[C@H]3COC(=O)[C@H]23)OCO4)cc(OC)c1OC,73*,nt,-6,-3,0,-22
COc1ccc(C2=Nn3c(nnc3-c3ccccn3)SC2)cc1OC,39*,nt,2,0,1,-20
COc1ccc(-c2[nH]ncc2-c2ccc3c(c2)OCCO3)c(O)c1,16,44*,-1,-3,0,91*
O=C(CCCC(=O)N1CCc2ccccc21)N1CCc2ccccc21,11,14,-1,-5,0,-3
O=C(O)Cn1c(SC2CCCCC2)nc2ccccc21,-16,-1,0,19*,0,-11
CC(Oc1ccccc1)C(=O)Nc1ccc(S(=O)(=O)NCC2CCCO2)cc1 (stereo not given),-10,-17,-1,14,0,-15
c1ccc(Cn2c(CNc3nc4ccccc4n3CCN3CCOCC3)nc3ccccc32)cc1,15,20,0,1,0,4
COc1ccccc1N1CCN(c2cc(N3CCCC3)nc(C)n2)CC1,2,7,0,0,0,-10
COc1ccccc1NC(=O)CN(c1ccc(C)cc1)S(=O)(=O)c1c(C)n[nH]c1C,14,63*,0,-2,-1,18
CCOC(=O)C1C2C=CC3(CN(c4ccccc4CC)C(=O)C13)O2 (stereo not given),-9,3,-1,-2,-1,16
O=C(NCc1ccccc1)N1CCN(c2ccccc2F)CC1,1,-4,0,2,0,9
Cc1c(-c2ccc(F)cc2)nc(N)c(C#N)c1-c1ccco1,29*,-22,0,4,0,-49
COc1ccc(CCn2c(N)c(C(=O)NCc3ccco3)c3nc4ccccc4nc32)cc1OC,1,6,7.3*,1,2,-112
CC(=O)c1c(C)[nH]c(C(=O)OCc2nnc(-c3ccccc3)o2)c1C,35*,0,-1,-1,1,1
COc1ccccc1N1CCN(CC(O)COc2c(OC)cccc2OC)CC1 (stereo not given),-4,95*,-2,-3,3,-28
CCN(CC)S(=O)(=O)c1ccc(Nc2cc(C)nc3ncnn23)cc1,0,-1,-1,1,1,-24
SMILES,5HT1E antag,5HT1a antag,S1P3 agonist,5HT1a ag,HTR1E agonist,S1P1 ag-PAM
COc1ccc(N(C(=O)c2ccc(Br)o2)C2C=CS(=O)(=O)C2)cc1 (stereo not given),-6,10,-1,0,-2,-10
O=C(Nc1ccc(S(=O)(=O)NC2CCCC2)cc1)c1cnccn1,-4,-12,-1,-2,0,-12
CCOC(=O)c1oc2ccccc2c1CSc1nnnn1-c1ccc(C)cc1,-1,32,3,-5,0,-3
CN1CCN(C2=C(Cl)C(=O)N(C3CCCCC3)C2=O)CC1,28,12,-1,4,39*,15
Cn1cccc1C(=O)c1ccc(Cl)cc1Cl,11,4,-1,-3,0,0
CC1CCCC(NC(=O)CCn2c(=O)oc3ccccc32)C1C (stereo not given),8,2,0,-1,-1,0
O=C(NCc1ccco1)Nc1ccc2nsnc2c1,14,59*,-1,-2,-1,-20
Cc1[nH]n(CCC#N)c(=O)c1CC(=O)N1CCN(c2ccccc2)CC1,-8,2,-1,-6,0,1
CCOc1ccc(CCNC(=O)CN2CCN(Cc3ccccc3C)C2=O)cc1OCC,-2,-8,-1,47*,-1,-8
Cn1c(=O)c(C(=S)NC(=O)C2CC2)c(N)n(Cc2ccccc2)c1=O,-11,-11,0,2,-1,-15
COc1cccc(NC(=O)CSc2nc3c(c(-c4ccco4)c2C#N)CCCC3)c1,0,1,0,-5,-1,13
CN1CCN(c2nc(N3CCN(c4ccccc4)CC3)ncc2F)CC1,9,11,-1,-1,35*,-31
Nc1ccc(CN2CCN(c3ccc4ccccc4n3)CC2)cc1,1,11,0,-1,14*,17
CCc1cc2cc3c(cc2nc1SCC(=O)Nc1cc(C)on1)OCO3,-4,10,-1,-3,0,-30
CCOC(=O)c1sc2c(c1C)C(c1cccs1)C1=C(CCCC1=O)N2 (stereo not given),6,-4,1,22*,6,-94
CCCOc1nc2c(c(=O)n(C)c(=O)n2C)n1Cc1cccc2ccccc12,-6,18,nt,0,1,nt
Cc1ccc(-n2ncc3c(N4CCCC(C)C4)ncnc32)c(C)c1 (stereo not given),-14,-11,-1,0,0,73*
Fc1ccc(N2CCN(C(c3cccs3)c3nnnn3CCc3ccccc3)CC2)cc1 (stereo not given),-5,25,1,2,1,19
CCOc1ccc(-c2nc(-c3ccccc3)no2)cc1OCC,-14,-21,14*,0,0,108*
Cn1cc(C(=O)NCCc2ccccc2)c(=O)c2cc(S(=O)(=O)N3CCOCC3)ccc21,5,-3,0,-2,77*,0
COc1ccccc1C1N(c2ccc(Cl)cc2)C(=O)C2CCCN21 (stereo not given),7,3,0,0,15*,7
Cc1ccc(-c2nn3c(C)nnc3s2)cc1NCc1c(F)cccc1Cl,8,45*,-2,0,2,nt
